According to ChEMBL document CHEMBL1136006, “New PET imaging agent for the serotonin transporter: [(18)F]ACF (2-[(2-amino-4-chloro-5-fluorophenyl)thio]-N,N-dimethyl-benzenmethanamine)” (J Med Chem, 2002):

Columns and labels:
Rattus norvegicus [1] = species: Rattus norvegicus; test: Regional brain distribution of [18F]ACF radiolabeled compound in rat hypothalamus after 60 min; format: ADME, organism-based; conditions: in vivo, 1 h
Procedure, shortened: (§1)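 Rats (three per group) under ether anesthesia got 30 μCi tracer in 0.2 mL saline into the femoral vein and were killed by cardiac excision at the stated time. Cortex, striatum, hippocampus, cerebellum, hypothalamus and the rest of brain were dissected, weighed and gamma counted. %dose/g was taken against counts of a diluted initial dose. Regional ratios are each region's %dose/g over cerebellum's. Mean ± SD.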

Rattus norvegicus [2] = test: Effect of pretreatment with (+)-McN5652 with a dose of 2 mg/kg (i.v.) on specific binding of [18F]ACF in rat brain remainder; dose/g; format: ADME, organism-based; parameters: dose 2 mg/kg, route intravenous; conditions: in vivo, iv
Procedure, shortened: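 Rats pretreated iv with drug (2 mg/kg) or saline 5 min before iv [18F]ACF (50 μCi). Sacrificed 1 h after tracer. Brain regions were dissected, weighed and counted, and % dose/g was calculated against a diluted initial dose. Drug-treated rats were compared with saline controls by ANOVA/Dunnett's test (p<0.05). Three rats per point, average ± SD.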

Rattus norvegicus [3] = species: Rattus norvegicus; test: Ratio of regional brain distribution of [18F]ACF radiolabeled compound in rat striatum to that of cerebellum after 60 min; format: ADME, organism-based; conditions: in vivo, 1 h; procedure, shortened: as §1
Rattus norvegicus [4] = species: Rattus norvegicus; test: Organ distribution of [18F]ACF radiolabeled compound in rat brain after 240 min; format: ADME, organism-based; conditions: in vivo, 4 h
Procedure, shortened: (§2)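 Rats, three per time point, under ether anesthesia; 30 μCi tracer in 0.2 mL saline injected into femoral vein. Sacrificed by cardiac excision under ether at 2, 30, 60, 120 or 240 min. Organs removed, weighed and counted; % dose/organ calculated against counts of 1% of initial dose counted at the same time. Average of three rats ± SD.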

Rattus norvegicus [5] = species: Rattus norvegicus; test: Ratio of regional brain distribution of [18F]ACF radiolabeled compound in rat hippocampus to that of cerebellum after 60 min; format: ADME, organism-based; conditions: in vivo, 1 h; procedure, shortened: as §1
Rattus norvegicus [6] = species: Rattus norvegicus; test: Regional brain distribution of [18F]ACF radiolabeled compound in rat remainder (rest of brain) after 120 min; format: ADME, organism-based; conditions: in vivo, 2 h; procedure, shortened: as §1
Rattus norvegicus [7] = species: Rattus norvegicus; test: Organ distribution of [18F]ACF radiolabeled compound in rat bone after 60 min; format: ADME, organism-based, Bone element; conditions: in vivo, 1 h; procedure, shortened: as §2
Rattus norvegicus [8] = species: Rattus norvegicus; test: Regional brain distribution of [18F]ACF radiolabeled compound in rat cerebellum after 60 min; format: ADME, organism-based; conditions: in vivo, 1 h; procedure, shortened: as §1
Rattus norvegicus [9] = species: Rattus norvegicus; test: Ratio of regional brain distribution of [18F]-ACF radiolabeled compound in rat cortex to that of cerebellum after 240 min; format: ADME, organism-based; conditions: in vivo, 4 h
Procedure, shortened: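 Rats, three per time point, given 30 μCi tracer in 0.2 mL saline into femoral vein under ether anesthesia; killed at 2, 30, 60, 120 or 240 min. Cortex, striatum, hippocampus, cerebellum, hypothalamus and rest of brain dissected, weighed, counted; % dose/g against diluted initial dose, then each region divided by cerebellum. Average of three rats ± SD.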

Rattus norvegicus [10] = species: Rattus norvegicus; test: Regional brain distribution of [18F]-ACF radiolabeled compound in rat cerebellum after 2 min; format: ADME, organism-based; conditions: in vivo; procedure, shortened: as §1
Rattus norvegicus [11] = species: Rattus norvegicus; test: Organ distribution of [18F]ACF radiolabeled compound in rat heart after 2 min; format: ADME, organism-based; conditions: in vivo; procedure, shortened: as §2
Rattus norvegicus [12] = test: Ratio of effect of pretreatment with nisoxatine with a dose of 2 mg/kg (i.v.) on specific binding of [18F]ACF in rat brain cerebellum to that of cerebellum; format: ADME, organism-based; parameters: dose 2 mg/kg, route intravenous; conditions: in vivo, iv
Procedure, shortened: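 Rats (three per point) pretreated iv with competing drug at 2 mg/kg or saline (control) 5 min before iv [18F]ACF (50 μCi). At 1 h post tracer, brain regions (cortex, striatum, hippocampus, cerebellum, hypothalamus, remainder) dissected, weighed, counted as % dose/g and expressed as ratio to cerebellum. Average ± SD; ANOVA with Dunnett's test vs saline controls, p < 0.05.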

Rattus norvegicus [13] = species: Rattus norvegicus; test: Regional brain distribution of [18F]ACF radiolabeled compound in rat cerebellum after 120 min; format: ADME, organism-based; conditions: in vivo, 2 h; procedure, shortened: as §1

Dose/g (Rattus norvegicus [1]): 0.54%
Dose/g (Rattus norvegicus [2]): 0.23%
Ratio (Rattus norvegicus [3]): 2.88
Dose/g (Rattus norvegicus [4]): 0.06 % dose/organ
Ratio (Rattus norvegicus [5]): 2.91
Dose/g (Rattus norvegicus [6]): 0.12%
Dose/g (Rattus norvegicus [7]): 0.08 % dose/organ
Dose/g (Rattus norvegicus [8]): 0.15%
Ratio (Rattus norvegicus [9]): 1.52
Dose/g (Rattus norvegicus [10]): 1.33%
Dose/g (Rattus norvegicus [11]): 1.69 % dose/organ
Ratio (Rattus norvegicus [12]): 1
Dose/g (Rattus norvegicus [13]): 0.05%
Structure (SMILES): CN(C)Cc1ccccc1Sc1cc(F)c(Cl)cc1N
